Reference: ChEMBL document CHEMBL4811254, “Beyond Basicity: Discovery of Nonbasic DENV-2 Protease Inhibitors with Potent Activity in Cell Culture” (J Med Chem, 2021)
Calls of active or inactive are those of the source.

Experiments:
[1] = biological target: Genome polyprotein (dengue virus type 2) (UniProt P29990); test: Inhibition of NS2B-NS3 protease in DENV2proHeLa system assessed as inhibition of luciferase signal at 12.5 uM incubated for 24 hrs by luciferase reporter gene assay; assay type: cell-based; settings: HeLa
Method in brief: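 Stable DENV2proHeLa cells seeded at 2 × 10⁴/well and dosed immediately, then incubated 24 h at 37 °C. Cells lysed 15 min at room temperature. Luciferase read with coelenterazine (2.75 μM in PBS) injection, luminescence 5 s. Triplicates; percent inhibition calculated relative to untreated control; background from cell-free wells.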

[2] = biological target: T1, Genome polyprotein (dengue virus type 2, UniProt P29990); test: Inhibition of NS2B-NS3 protease in DENV2proHeLa system assessed as inhibition of luciferase signal incubated for 24 hrs by luciferase reporter gene assay; assay type: cell-based, HeLa
Method in brief: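 HeLa cells stably carrying the reporter system, 2 × 10⁴ per well, given inhibitor at seeding and held 24 h at 37 °C. Cells lysed 15 min at room temperature. Luciferase read for 5 s after injecting coelenterazine (2.75 μM in PBS). Triplicate wells per concentration; percent inhibition taken against untreated cells. EC50/EC90 from 4-parameter dose-response fit, background from cell-free wells subtracted.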

[3] = Cytotoxicity against human HeLa cells assessed as reduction in cell viability incubated for 24 hrs by CellTiter-Blue assay; assay type: cell-based
Method in brief: (§1)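 Viability by CellTiter-Blue in HeLa or Huh-7 cells exposed to compound dilutions. Plates run in parallel with the reporter assay (HeLa) or the virus titer assay (Huh-7).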

[4] = biological target: Prothrombin (Homo sapiens) (UniProt P00734); test: Inhibition of thrombin in human plasma using Boc-Val-Pro-Arg-AMC as substrate at 25 uM preincubated with enzyme for 15 mins followed by substrate addition and measured for 15 mins by fluorimetric assay; assay type: cell-free; settings: time 30.0 min
[5] = biological target: Trypsin (Homo sapiens) (UniProt P07477+P07478+P35030); test: Inhibition of trypsin (unknown origin) using Boc-Val-Pro-Arg-AMC as substrate at 50 uM preincubated with enzyme for 15 mins followed by substrate addition and measured for 15 mins by fluorimetric assay; assay type: protein assay; settings: time 30.0 min
[6] = biological target: Genome polyprotein (dengue virus type 2) (UniProt P29990); test: Inhibition of DENV2 NS2B-NS3 protease expressed in Escherichia coli BL21 lambda(DE3) using FRET substrate preincubated with enzyme for 15 mins in presence of detergent CHAPS followed by substrate addition for 15 mins by fluorescence based analysis; settings: time 30.0 min
[7] = tested on: dengue virus type 2; test: (§2) Antiviral activity against DENV2 infected in human Huh7 cells assessed as reduction in virus titer in cell supernatant by measuring inhibition of plaque formation using VeroE6 cells at 12.5 uM preincubated with viral infected Huh7 cells for 48 hrs and measured following infection of VeroE6 cells with supernatants for 7 days by plaque assay based crystal violet staining analysis; assay type: functional; settings: Huh-7, 216 h, time 9 day
Method in brief: (§3)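 Huh-7 cells seeded at 1 × 10⁴/well and incubated overnight. Infected with DENV-2 at MOI 1 for 2 h, then medium changed and compound added. […] Pooled supernatants titred by plaque assay on VeroE6 cells: 10⁻¹ to 10⁻⁶ dilutions, 1 h infection, 7 days, formaldehyde fix, crystal violet.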

[8] = tested on: dengue virus type 2; test: as §2, with “cells” for “cells at 12.5 uM”; assay type: functional, organism-based, Huh-7; settings: for EC50: Huh-7; for EC90: Huh-7, 216 h, time 9 day; method in brief: as §3
[9] = tested on: Huh-7; test: Cytotoxicity against human Huh-7 cells assessed as reduction in cell viability at 12.5 uM incubated for 48 hrs by CellTiter-Blue assay; assay type: cell-based; settings: huh-7, 48 h; method in brief: as §1
[10] = Passive membrane permeability of the compound in phosphate buffered saline assessed as concentration of the compound in acceptor plate at 200 uM incubated for 5 hrs by PAMPA assay based HPLC analysis; assay type: ADME
Method in brief: (§4)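 Precoated trilayer PAMPA, 5 h incubation. Acceptor and donor concentrations measured after 5 h. Permeability and mass retention calculated by a literature method.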

[11] = Passive membrane permeability of the compound in phosphate buffered saline assessed as concentration of the compound in donor plate at 200 uM incubated for 5 hrs by PAMPA assay based HPLC analysis; assay type: ADME; method in brief: as §4
[12] = Passive membrane permeability of the compound in phosphate buffered saline at 200 uM incubated for 5 hrs by PAMPA assay based HPLC analysis; assay type: ADME; settings: PAMPA, read-out: permeability; method in brief: as §4
[13] = Passive membrane permeability of the compound in phosphate buffered saline assessed as mass retention of the compound at 200 uM incubated for 5 hrs by PAMPA assay based HPLC analysis; assay type: ADME; method in brief: as §4
[14] = Half life in Sprague-Dawley rat liver microsomes at 100 uM incubated for 60 mins in presence of NADPH by HPLC analysis; assay type: ADME, Microsome
Method in brief: (§5)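 Rat liver microsomes; samples incubated 60 min at 37 °C, parent compound depletion monitored.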

[15] = Stability of the compound assessed as bovine pancreas trypsin-mediated parent compound depletion at 0.1 mg/ml incubated for 120 mins by HPLC analysis; assay type: ADME, Bos taurus; settings: cattle; for Stabilty: isolated protein, 2 h; for metabolised at 2 h, 0.1 mg/ml: bovine pancreas trypsin, read-out: Drug degradation
Method in brief: (§6)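 Compound incubated with α-chymotrypsin or bovine trypsin in buffer for 120 min at 37 °C; parent compound depletion monitored.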

[16] = Stability of the compound assessed as bovine pancreas alphachymotrypsin-mediated parent compound depletion at 0.1 mg/ml incubated for 120 mins by HPLC analysis; assay type: ADME, Bos taurus; settings: cattle, bovine pancreas alpha-chymotrypsin, read-out: Drug degradation; method in brief: as §6
[17] = biological target: Genome polyprotein (dengue virus type 2) (UniProt P29990); test: Binding affinity to DENV2 NS2B-NS3 protease expressed in Escherichia coli BL21 lambda(DE3) assessed as quenching of fluorescence of tryptophan residue of the enzyme incubated for 1 hr by tryptophan fluorescence quenching assay; settings: dose 10-50 µM
Method in brief: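 Compound added to isolated DENV-2 protease; tryptophan fluorescence quenching monitored across concentrations. Aprotinin added as active-site competitor to test displacement.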

[18] = biological target: Genome polyprotein (dengue virus type 2) (UniProt P29990); test: Binding affinity to DENV2 NS2B-NS3 protease expressed in Escherichia coli BL21 lambda(DE3) assessed as quenching of fluorescence of tryptophan residue of the enzyme at 50 uM incubated for 1 hr in presence of aprotinin by tryptophan fluorescence quenching assay
[19] = biological target: Genome polyprotein (West Nile virus) (UniProt P06935); test: Inhibition of WNV NS2B-NS3 protease expressed in Escherichia coli BL21 lambda(DE3) using FRET substrate preincubated with enzyme for 15 mins in presence of detergent CHAPS followed by substrate addition for 15 mins by fluorescence based analysis; settings: time 30.0 min
Chain of Genome polyprotein (West Nile virus) (P06935 whole entry): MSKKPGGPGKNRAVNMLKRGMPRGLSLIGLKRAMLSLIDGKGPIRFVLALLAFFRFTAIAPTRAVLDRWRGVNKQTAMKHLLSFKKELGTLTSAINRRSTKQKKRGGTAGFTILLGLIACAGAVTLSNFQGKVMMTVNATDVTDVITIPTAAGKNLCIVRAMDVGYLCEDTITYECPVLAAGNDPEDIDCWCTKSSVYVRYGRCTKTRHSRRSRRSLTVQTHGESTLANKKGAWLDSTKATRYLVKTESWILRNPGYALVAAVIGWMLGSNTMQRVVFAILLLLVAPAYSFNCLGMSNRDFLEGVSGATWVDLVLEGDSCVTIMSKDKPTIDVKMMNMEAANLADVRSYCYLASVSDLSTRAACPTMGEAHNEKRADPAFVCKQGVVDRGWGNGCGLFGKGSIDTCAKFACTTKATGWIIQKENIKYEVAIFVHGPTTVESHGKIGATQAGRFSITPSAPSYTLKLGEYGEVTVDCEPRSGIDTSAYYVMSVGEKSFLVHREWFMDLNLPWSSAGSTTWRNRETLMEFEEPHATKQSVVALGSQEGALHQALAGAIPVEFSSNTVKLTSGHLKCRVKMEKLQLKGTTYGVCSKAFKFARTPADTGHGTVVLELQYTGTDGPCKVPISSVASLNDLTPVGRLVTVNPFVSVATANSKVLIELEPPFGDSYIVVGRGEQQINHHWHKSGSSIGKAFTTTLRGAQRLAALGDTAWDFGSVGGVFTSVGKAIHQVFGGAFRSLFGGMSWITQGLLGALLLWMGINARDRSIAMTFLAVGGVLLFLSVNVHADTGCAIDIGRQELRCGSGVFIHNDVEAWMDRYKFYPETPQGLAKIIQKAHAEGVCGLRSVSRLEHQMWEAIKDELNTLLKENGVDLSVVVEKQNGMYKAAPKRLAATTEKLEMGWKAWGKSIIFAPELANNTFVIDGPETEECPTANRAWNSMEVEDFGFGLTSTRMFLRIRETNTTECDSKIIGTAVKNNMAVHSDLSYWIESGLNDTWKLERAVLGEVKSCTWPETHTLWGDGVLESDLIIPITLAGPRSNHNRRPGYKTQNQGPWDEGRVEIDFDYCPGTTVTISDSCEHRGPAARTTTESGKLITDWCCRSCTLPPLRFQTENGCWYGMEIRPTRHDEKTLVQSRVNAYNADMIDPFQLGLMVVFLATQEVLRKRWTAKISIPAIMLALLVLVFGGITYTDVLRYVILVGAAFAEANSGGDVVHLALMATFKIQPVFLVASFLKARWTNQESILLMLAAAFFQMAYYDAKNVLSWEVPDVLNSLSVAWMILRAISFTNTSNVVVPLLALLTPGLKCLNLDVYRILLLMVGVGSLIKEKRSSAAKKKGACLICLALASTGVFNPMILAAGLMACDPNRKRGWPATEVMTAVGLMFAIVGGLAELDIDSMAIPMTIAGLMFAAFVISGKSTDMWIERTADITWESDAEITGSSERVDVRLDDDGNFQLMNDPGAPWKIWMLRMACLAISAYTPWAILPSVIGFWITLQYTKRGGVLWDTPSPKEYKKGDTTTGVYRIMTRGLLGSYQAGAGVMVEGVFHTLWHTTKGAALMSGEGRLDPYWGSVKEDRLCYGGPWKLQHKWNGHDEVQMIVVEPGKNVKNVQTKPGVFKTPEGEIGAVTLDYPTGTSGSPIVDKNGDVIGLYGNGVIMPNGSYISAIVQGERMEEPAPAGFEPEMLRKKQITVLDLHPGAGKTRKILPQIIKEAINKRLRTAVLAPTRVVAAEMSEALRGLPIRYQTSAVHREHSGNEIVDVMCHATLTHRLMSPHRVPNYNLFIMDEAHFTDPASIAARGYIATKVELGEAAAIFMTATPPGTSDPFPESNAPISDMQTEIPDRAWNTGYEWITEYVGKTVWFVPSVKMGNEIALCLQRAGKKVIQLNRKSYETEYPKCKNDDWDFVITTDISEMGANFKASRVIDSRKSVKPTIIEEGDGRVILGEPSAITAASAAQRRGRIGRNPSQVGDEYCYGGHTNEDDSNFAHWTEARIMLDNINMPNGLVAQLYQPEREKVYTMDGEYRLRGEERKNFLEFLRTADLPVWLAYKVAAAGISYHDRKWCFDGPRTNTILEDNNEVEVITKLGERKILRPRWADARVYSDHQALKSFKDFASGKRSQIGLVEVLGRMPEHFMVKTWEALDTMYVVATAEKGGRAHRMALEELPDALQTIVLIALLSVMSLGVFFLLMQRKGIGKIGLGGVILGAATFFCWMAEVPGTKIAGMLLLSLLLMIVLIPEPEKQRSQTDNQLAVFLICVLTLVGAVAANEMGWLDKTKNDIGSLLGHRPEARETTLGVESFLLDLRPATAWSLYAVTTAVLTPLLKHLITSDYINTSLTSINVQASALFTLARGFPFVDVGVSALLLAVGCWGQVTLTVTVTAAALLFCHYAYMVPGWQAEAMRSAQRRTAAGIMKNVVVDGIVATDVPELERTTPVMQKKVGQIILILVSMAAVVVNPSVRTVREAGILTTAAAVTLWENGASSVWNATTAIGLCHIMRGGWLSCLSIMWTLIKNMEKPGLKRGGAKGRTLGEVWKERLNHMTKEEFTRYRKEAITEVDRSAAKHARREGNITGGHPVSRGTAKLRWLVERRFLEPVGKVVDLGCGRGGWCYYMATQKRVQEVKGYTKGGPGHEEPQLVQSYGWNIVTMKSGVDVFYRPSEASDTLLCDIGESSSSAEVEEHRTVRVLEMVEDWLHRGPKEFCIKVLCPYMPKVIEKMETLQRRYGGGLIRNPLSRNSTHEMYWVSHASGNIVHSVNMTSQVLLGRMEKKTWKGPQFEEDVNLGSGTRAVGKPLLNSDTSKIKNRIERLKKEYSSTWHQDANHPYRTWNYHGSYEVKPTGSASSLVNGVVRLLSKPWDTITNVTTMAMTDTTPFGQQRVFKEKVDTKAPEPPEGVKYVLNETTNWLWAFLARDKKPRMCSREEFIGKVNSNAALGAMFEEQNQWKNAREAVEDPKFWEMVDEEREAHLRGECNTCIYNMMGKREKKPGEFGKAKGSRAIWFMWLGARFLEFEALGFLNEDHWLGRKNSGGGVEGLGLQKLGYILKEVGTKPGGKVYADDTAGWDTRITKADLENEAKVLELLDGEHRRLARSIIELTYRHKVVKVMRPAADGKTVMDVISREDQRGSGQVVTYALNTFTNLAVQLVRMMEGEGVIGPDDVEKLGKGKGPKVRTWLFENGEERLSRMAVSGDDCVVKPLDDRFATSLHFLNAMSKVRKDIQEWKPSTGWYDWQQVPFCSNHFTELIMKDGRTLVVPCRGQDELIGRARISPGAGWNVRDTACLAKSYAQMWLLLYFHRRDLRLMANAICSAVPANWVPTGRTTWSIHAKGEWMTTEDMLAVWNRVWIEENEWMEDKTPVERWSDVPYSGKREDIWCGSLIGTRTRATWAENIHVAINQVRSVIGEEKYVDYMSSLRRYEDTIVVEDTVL

[20] = Selectivity index, ratio of CC50 for human HeLa cells to EC50 for inhibition of NS2B-NS3 protease in DENV2proHeLa system; assay type: toxicity; settings: read-out: Ratio CC50/EC50
[21] = biological target: T1, Genome polyprotein; test: Competitive inhibition of DENV2 NS2B-NS3 protease expressed in Escherichia coli BL21 lambda(DE3) using FRET substrate preincubated with enzyme for 15 mins followed by varying concentrations of substrate addition for 15 mins by Cheng-Prusoff plot analysis
[22] = biological target: Genome polyprotein (dengue virus type 2) (UniProt P29990); test: Competitive inhibition of DENV2 NS2B-NS3 protease expressed in Escherichia coli BL21 lambda(DE3) assessed as increase in Km without change in Vmax using FRET substrate preincubated with enzyme for 15 mins followed by substrate addition for 15 mins by Michaelis-Menten based analysis; settings: time 30.0 min
[23] = biological target: T1, Genome polyprotein; test: Competitive inhibition of DENV2 NS2B-NS3 protease expressed in Escherichia coli BL21 lambda(DE3) using FRET substrate preincubated with enzyme for 15 mins followed by substrate addition for 15 mins by Michaelis-Menten based analysis
[24] = Stability of the compound assessed as bovine pancreas alphachymotrypsin-mediated parent compound depletion by measuring parent compound remaining at 0.1 mg/ml incubated for 120 mins by HPLC analysis; assay type: ADME, Bos taurus; settings: cattle, bovine pancreas alpha-chymotrypsin, read-out: Stabilty; method in brief: as §6
[25] = Metabolic stability in Sprague-Dawley rat liver microsomes at 100 uM incubated for 60 mins in presence of NADPH by HPLC analysis; assay type: ADME, Microsome; settings: 1 h; method in brief: as §5

SMILES	inhibition [1]	EC50 [2]	CC50 at 24 h [3]	inhibition [4]	inhibition [5]	inhibition [6]	inhibition at 12.5 µM [7]	EC50 [8]	EC90 [8]	Activity [9]	Activity [10]	Activity [11]	Papp at 5 h, 200 µM [12]	Activity [13]	metabolised at 2 h, 0.1 mg/ml [15]	Ki [21]	remaining at 2 h, 0.1 mg/ml [24]	further results
NC(=O)c1cccc(NC(=O)[C@@H](NC(=O)c2ccc(N3CCOCC3)cc2)c2ccc(OCc3ccccc3)cc2)c1	79%	2.2 µM	> 100 µM	inactive	inactive	Active	96%	0.85 µM	15 µM	< 20%	8.1 µM	181 µM	1.7 ×10⁻⁶ cm/s	7.1%	–	–	–	half-life at 100 µM [14]: 27 min; Stabilty [15]: Unstable; metabolised at 2 h, 0.1 mg/ml [16]: 40%
NC(=O)c1cccc(NC(=O)[C@@H](NC(=O)c2ccc(-c3ccco3)cc2)c2ccc(OCc3ccccc3)cc2)c1	76%	1.7 µM	> 50 µM	inactive	inactive	–	59%	–	–	< 20%	2.1 µM	169 µM	0.45 ×10⁻⁶ cm/s	15%	–	–	–	Activity [17]: Active; Activity [18]: inactive
CCCCCC(=O)N[C@H](C(=O)NCc1ccc(NC(=N)N)cc1)c1ccc(OCc2ccccc2)cc1	–	–	–	–	–	Active	–	–	–	–	–	–	–	–	25%	–	–	half-life at 100 µM [14]: 55 min; metabolised at 2 h, 0.1 mg/ml [16]: 40%
N#Cc1ccc(Oc2ccc(C(=O)N[C@H](C(=O)Nc3cccc(C(N)=O)c3)c3ccc(OCc4ccccc4)cc3)cc2)cc1	79%	1 µM	> 100 µM	inactive	inactive	Active	88%	0.66 µM	8 µM	< 20%	4.5 µM	177 µM	1 ×10⁻⁶ cm/s	9.9%	–	–	–	inhibition [19]: Active
NC(=O)c1cccc(NC(=O)[C@@H](NC(=O)c2ccc(Oc3ccccc3)cc2)c2ccc(OCc3ccccc3)cc2)c1	83%	0.73 µM	> 100 µM	inactive	inactive	Active	100%	0.66 µM	7 µM	< 20%	9.5 µM	164 µM	2.2 ×10⁻⁶ cm/s	15%	25%	6.1 µM	70%	selectivity ratio [20]: > 140; inhibition [22]: Active; Ki [23]: 5.2 µM
NC(=O)c1cccc(NC(=O)[C@@H](NC(=O)c2ccc(-c3ccc(Cl)cc3)cc2)c2ccc(OCc3ccccc3)cc2)c1	78%	1.2 µM	> 25 µM	inactive	inactive	Active	100%	1.6 µM	4.7 µM	< 20%	3.7 µM	187 µM	0.7 ×10⁻⁶ cm/s	5.5%	25%	6.9 µM	70%	inhibition [22]: Active; Ki [23]: 4.1 µM; inhibition [19]: Active; Stabilty [25]: Stable
NC(=O)c1cccc(NC(=O)[C@@H](NC(=O)c2ccc(Oc3ccc(Cl)cc3)cc2)c2ccc(OCc3ccccc3)cc2)c1	86%	0.58 µM	96 µM	inactive	inactive	–	–	–	–	–	–	–	–	–	–	–	–	selectivity ratio [20]: > 140
NC(=O)c1ccc(CNC(=O)[C@@H](NC(=O)c2ccc(-c3cccs3)s2)c2ccc(OCc3ccccc3)cc2)cc1	63%	6.2 µM	> 100 µM	inactive	inactive	–	–	–	–	–	–	–	–	–	–	–	–	Activity [17]: Active; Activity [18]: inactive
NC(=O)c1cccc(NC(=O)[C@@H](NC(=O)c2ccc(Oc3ccc(C(F)(F)F)cc3)cc2)c2ccc(OCc3ccccc3)cc2)c1	76%	1.2 µM	> 100 µM	inactive	inactive	Active	100%	0.24 µM	4.8 µM	< 20%	6.9 µM	188 µM	1.4 ×10⁻⁶ cm/s	3.7%	25%	6.3 µM	70%	Stabilty [25]: Stable
N=C(N)NCCC[C@H](NC(=O)c1ccccc1)C(=O)NC(CCCCN)C(=O)NC(C(N)=O)c1ccc(OCc2ccccc2)cc1 (stereo partly drawn)	–	–	–	–	–	Active	50%	–	–	< 20%	–	–	–	–	–	–	–	inhibition [19]: Active; Stabilty [15]: Unstable
NC(=O)c1cccc(NC(=O)[C@@H](NC(=O)c2ccc(C(=O)c3ccccc3)cc2)c2ccc(OCc3ccccc3)cc2)c1	76%	0.39 µM	> 100 µM	inactive	inactive	Active	100%	1.1 µM	4.6 µM	< 20%	8.6 µM	178 µM	1.8 ×10⁻⁶ cm/s	8.1%	25%	3.5 µM	70%	–
